A short description of data set [1]: Selectivity index, ratio of IC50 for African green monkey Vero cells to IC50 for Trypanosoma cruzi MHOM/Pe/2011/Arequipa DTU 5 amastigotes infected in African green monkey Vero cells. As to conditions: read-out: Ratio IC50. The format is toxicity. In a few lines:
(§1)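 SI is Vero IC50 divided by the IC50 for the stated parasite form. For Vero cytotoxicity, cells were seeded at 1.25×10^4 mL^-1 with compounds at 1000–1 µM, incubated 48 h, then given resazurin for a further 24 h (72 h total), with absorbance read at 570/600 nm. Triplicate, four determinations.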

A short description of data set [2]: Selectivity index, ratio of IC50 for African green monkey Vero cells to IC50 for Trypanosoma cruzi IRHOD/CO/2008/SN3 DTU 1 amastigotes infected in African green monkey Vero cells. The following applies: read-out: Ratio IC50. The format is toxicity. The procedure, abridged:
as §1

Data set [3] is described as follows: Selectivity index, ratio of IC50 for African green monkey Vero cells to IC50 for Trypanosoma cruzi IRHOD/CO/2008/SN3 DTU 1 epimastigotes. The following applies: read-out: Ratio IC50. The format is toxicity. The procedure, abridged:
as §1

Another data set deals with Vero. In words: Cytotoxicity against African green monkey Vero cells assessed as reduction in cell viability after 72 hrs by resazurin dye based assay. The following applies: Chlorocebus sabaeus. In a few lines: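 Vero monkey kidney cells grown at 37 °C, 5 % CO2, in RPMI with 10 % heat-inactivated FBS. Seeded at 1.25 × 10^4 mL-1 with compound at 1000 to 1 µM (DMSO 0.01 % v/v). After 48 h, resazurin added for a further 24 h, then SDS. Absorbance read at 570/600 nm. IC50 from triplicates in four separate determinations.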
A general note: The colour change of resazurin is a common sign of viable cells or microbes.

Data set [4] has as its system Trypanosoma cruzi. In words: Trypanocidal activity against Trypanosoma cruzi MHOM/Pe/2011/Arequipa DTU 5 trypamastigotes derived from infected Balb/c albino mouse after 24 hrs by resazurin dye based assay. The format is functional, organism-based. As to conditions: MHOM/Pe/2011/Arequipa DTU 5, 24 h. In a few lines:
(§2)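 Bloodstream trypomastigotes taken from mice at peak parasitaemia were seeded at 2×10^6 mL^-1 in RPMI with 10% FBS. Compounds were added at 50–0.2 µM and incubated 24 h at 37 °C, 5% CO2, then with resazurin for 4 h. SDS was added and absorbance read at 570/600 nm. IC50 was fitted; triplicate, four separate determinations.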

Data set [5] relates to Trypanosoma cruzi. In words: Trypanocidal activity against Trypanosoma cruzi IRHOD/CO/2008/SN3 DTU 1 epimastigotes after 48 hrs by resazurin dye based assay. The following applies: IRHOD/CO/2008/SN3 DTU 1, 48 h. It is filed as functional, organism-based. In a few lines:
(§3)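 Exponential-phase epimastigotes were seeded at 5×10^5 mL^-1 with compounds at 100–0.2 µM (DMSO 0.01% v/v) at 28 °C. After 48 h, resazurin was added for another 24 h. SDS was then added and absorbance read at 570 and 600 nm.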

Data set [6] deals with Trypanosoma cruzi. Briefly: Trypanocidal activity against Trypanosoma cruzi TINF/CH/1956/Tulahuen DTU 6 epimastigotes after 48 hrs by resazurin dye based assay. The format is functional, organism-based. The following applies: TINF/CH/1956/Tulahuen DTU 6, 48 h. In a few lines: as §3
Data set [7] is described as follows: Selectivity index, ratio of IC50 for African green monkey Vero cells to IC50 for Trypanosoma cruzi TINF/CH/1956/Tulahuen DTU 6 epimastigotes. It is filed as toxicity. The following applies: read-out: Ratio IC50. The procedure, abridged: as §1
Data set [8] in a line: Selectivity index, ratio of IC50 for African green monkey Vero cells to IC50 for Trypanosoma cruzi MHOM/Pe/2011/Arequipa DTU 5 trypamastigotes derived from infected Balb/c albino mouse. It is filed as toxicity. The following applies: read-out: Ratio IC50. In a few lines:
as §1

Data set [9] can be described thus: Selectivity index, ratio of IC50 for African green monkey Vero cells to IC50 for Trypanosoma cruzi IRHOD/CO/2008/SN3 DTU 1 trypamastigotes derived from infected Balb/c albino mouse. As to conditions: read-out: Ratio IC50. The format is toxicity. The procedure, abridged: as §1
The test system of data set [10] is Trypanosoma cruzi. In words: Trypanocidal activity against Trypanosoma cruzi MHOM/Pe/2011/Arequipa DTU 5 amastigotes infected in African green monkey Vero cells after 72 hrs by Giemsa-staining based microscopic assay. The format is functional, organism-based. The following applies: MHOM/Pe/2011/Arequipa DTU 5, Vero. In a few lines:
(§4)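 Vero cells were seeded at 1×10^4/well on coverslips. After 24 h they were infected with culture-derived trypomastigotes (MOI 1:10, 24 h), then washed. Compounds were added at 100–0.2 µM (DMSO 0.01% v/v) for 72 h at 37 °C, 5% CO2. Slides were methanol-fixed and Giemsa-stained; amastigotes and infected cells were counted over 500 host cells. IC50 was derived by curve fitting; triplicate wells, four separate determinations.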

Data set [11] has as its system Trypanosoma cruzi. In words: Trypanocidal activity against Trypanosoma cruzi IRHOD/CO/2008/SN3 DTU 1 trypamastigotes derived from infected Balb/c albino mouse after 24 hrs by resazurin dye based assay. As to conditions: IRHOD/CO/2008/SN3 DTU 1, 24 h. The format is functional, organism-based. The procedure, abridged:
as §2

The test system of data set [12] is Trypanosoma cruzi. Briefly: Trypanocidal activity against Trypanosoma cruzi MHOM/Pe/2011/Arequipa DTU 5 epimastigotes after 48 hrs by resazurin dye based assay. The format is functional, organism-based. As to conditions: MHOM/Pe/2011/Arequipa DTU 5, 48 h. The procedure, abridged:
as §3

Data set [13] in a line: Selectivity index, ratio of IC50 for African green monkey Vero cells to IC50 for Trypanosoma cruzi MHOM/Pe/2011/Arequipa DTU 5 epimastigotes. It is filed as toxicity. As to conditions: read-out: Ratio IC50. The procedure, abridged: as §1
Data set [14] relates to Trypanosoma cruzi. In words: Trypanocidal activity against Trypanosoma cruzi IRHOD/CO/2008/SN3 DTU 1 amastigotes infected in African green monkey Vero cells after 72 hrs by Giemsa-staining based microscopic assay. The format is functional, organism-based. As to conditions: IRHOD/CO/2008/SN3 DTU 1, Vero. The procedure, abridged:
as §4

Data set [15] deals with Trypanosoma cruzi. In words: Trypanocidal activity against Trypanosoma cruzi TINF/CH/1956/Tulahuen DTU 6 amastigotes infected in African green monkey Vero cells after 72 hrs by Giemsa-staining based microscopic assay. The format is functional, organism-based. As to conditions: TINF/CH/1956/Tulahuen DTU 6, Vero. The procedure, abridged: as §4
The nature of data set [16]: Selectivity index, ratio of IC50 for African green monkey Vero cells to IC50 for Trypanosoma cruzi TINF/CH/1956/Tulahuen DTU 6 trypamastigotes derived from infected Balb/c albino mouse. The format is toxicity. As to conditions: read-out: Ratio IC50. The procedure, abridged: as §1
A short description of data set [17]: Selectivity index, ratio of IC50 for African green monkey Vero cells to IC50 for Trypanosoma cruzi TINF/CH/1956/Tulahuen DTU 6 amastigotes infected in African green monkey Vero cells. It is filed as toxicity. The following applies: read-out: Ratio IC50. The procedure, abridged: as §1
Data set [18] concerns Trypanosoma cruzi. Briefly: Trypanocidal activity against Trypanosoma cruzi TINF/CH/1956/Tulahuen DTU 6 trypamastigotes derived from infected Balb/c albino mouse after 24 hrs by resazurin dye based assay. It is filed as functional, organism-based. As to conditions: TINF/CH/1956/Tulahuen DTU 6, 24 h. The procedure, abridged: as §2

Molecules are shown by their SMILES.

What is called IC50 is the midpoint of a concentration-inhibition curve. `O=C(CCN1CCN(c2ccc(F)cc2)CC1)c1ccc(F)c(F)c1`: the selectivity ratio in data set [1] was determined as 13.6; in data set [2], 7.5; in data set [3] it was 10.3; in [7], 5.9; in [8] it was 12.2; in data set [9] it was 9.1. Also, the selectivity ratio in [13] turned out to be 18. Moreover, the IC50 worked out at 385 µM in the data set with Vero; 31.6 µM with Trypanosoma cruzi [4]; 37.6 µM in the data set with Trypanosoma cruzi [5]; 65.5 µM in the data set with Trypanosoma cruzi [6]; 28.3 µM with Trypanosoma cruzi [10]; 42.2 µM in the data set with Trypanosoma cruzi [11]. Also, the IC50 is 21.4 µM in the data set with Trypanosoma cruzi [12] and 51.1 µM in the data set on Trypanosoma cruzi [14].
Take `O=C(CCN1CCN(c2ccc([N+](=O)[O-])cc2)CC1)c1ccc(F)c(Br)c1`: the IC50 turned out to be 38.7 µM with Trypanosoma cruzi [15]; 256 µM with Vero; 37.5 µM with Trypanosoma cruzi [5]; 19.1 µM in the data set on Trypanosoma cruzi [6]; 36.5 µM with Trypanosoma cruzi [12]; 32.1 µM in the data set with Trypanosoma cruzi [18]. Also, the selectivity ratio in data set [3] came out at 6.8; in data set [7], 13.4; in data set [16], 8; in [17] it was 6.6; in [13], 7.

The values above are taken from ChEMBL document CHEMBL4118256, “Second Generation of Mannich Base-Type Derivatives with in Vivo Activity against Trypanosoma cruzi” (J Med Chem, 2018).
